Experimental data collected from several papers.
Protocols differ between the studies behind these lines.
Observed: metabolic stability

SMILES | test system | conditions | half-life [min]
CCCCCn1cc(C(=O)Nc2cccc3ccccc23)c2ccccc21 | male human, liver microsomes | 1 µM, pH 7.4 | 2.3
C=C1NC(=O)[C@H](C)N(O)C(=O)[C@H]([C@@H](O)C(N)=O)N(C)C(=O)[C@H](C)OC(=O)[C@@H]2C[C@H](C)CN2C1=O | human, liver microsomes |  | > 120
O=C(c1cc(-n2sc3ncccc3c2=O)ccc1Cl)N1CCOCC1 | human, liver microsomes |  | > 120
Cc1nc2c(=O)n(C)c(=O)nc-2n(C)n1 | human, liver microsomes |  | > 186
N=c1c2c(-c3ccccc3)c(-c3ccccc3)n(Cc3ccccc3)c2ncn1[C@H]1CC[C@H](O)CC1 | human, liver S9 | 1 µM | > 120
O=c1c2ccccc2sn1Cc1ccc(Cl)cc1 | human, liver microsomes |  | 300
CCCCCCCCCCCCCCCCCCCCOP(=O)(O)CO[C@H](C)Cn1cnc2c(N)ncnc21.N | human, liver microsomes | 3 µM, 30 min, pH 7.4 | 49
CN(C)CCc1c[nH]c2ccccc12 | human, hepatocytes | 0.6 µM | 98.9
Cc1cc(C)nc(Nc2ncc(C(=O)NCCc3c(C)[nH]c4ccccc34)cn2)c1 | human, liver microsomes | 1 µM | 28
CCCCCn1nc(C(=O)Nc2cccc3ccccc23)c2ccccc21 | male human, liver microsomes | 1 µM, pH 7.4 | 1.7
NCCc1c[nH]c2ccc(O)cc12 | human, hepatocytes | 5 µM | 33
CC(C)NCC(O)COc1cccc2ccccc12 (stereo not shown) | human, liver microsomes | 2 µM | > 40
CN1CCCCC1Cn1cc(C(=O)c2cc([N+](=O)[O-])ccc2I)c2ccccc21 (racemic) | human, liver microsomes |  | 5.9
C[C@]12CC[C@H]3[C@@H](CCC4=CC(=O)CC[C@@]43C)[C@@H]1CC[C@@H]2O | human, liver microsomes | 1 µM | 14.9
C#Cc1ccc2c(c1)C(c1ccccn1)=NCc1c(-c3cnco3)ncn1-2 | human, liver microsomes |  | 1500
Cc1cnc(Nc2ccc(C(=O)NC3CCN(C(=O)COCCOCCOCC(=O)N4CCC(NC(=O)c5ccc(Nc6ncc(C)c(Nc7ccc(Cl)c(NS(=O)(=O)C(C)(C)C)c7)n6)cc5F)CC4)CC3)c(F)c2)nc1Nc1ccc(Cl)c(NS(=O)(=O)C(C)(C)C)c1 | human, liver microsomes |  | 3.6
